Reference: ChEMBL document CHEMBL3352559, “Synthesis and pharmacological investigation of aralkyl diamine derivatives as potential triple reuptake inhibitors” (Eur J Med Chem, 2014)

Columns and labels:
[1] = molecular target: T1, Sodium-dependent noradrenaline transporter (Homo sapiens, UniProt P23975); experiment: Inhibition of [3H]-NE uptake in human norepinephrine transporter expressed in HEK293 cells by scintillation counting; type: cell-based
[2] = molecular target: 5-hydroxytryptamine receptor 5A (Homo sapiens) (UniProt P47898); experiment: Displacement of [3H]LSD from human 5-HT5A receptor at 10 uM relative to control
How it was run: (§1)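 Outsourced CNS panel of 55 receptor binding assays run by Cerep. Compound tested at 10 μM, the default primary-binding concentration, with inhibition expressed relative to control. Inhibition above 50% taken as a significant effect.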

[3] = molecular target: Sodium-dependent serotonin transporter (Homo sapiens, UniProt P31645); experiment: Inhibition of [3H]-serotonin uptake in human SERT expressed in HEK293 cells by scintillation counting; type: cell-based
[4] = molecular target: 5-hydroxytryptamine receptor 6 (Homo sapiens) (UniProt P50406); experiment: Displacement of [3H]LSD from human 5-HT6 receptor at 10 uM relative to control; how it was run: as §1
[5] = Acute toxicity in KM mouse assessed as survival at 750 mg/kg, po up to 14 days (reference value: 100%); type: organism-based; design: dose 750 mg/kg, route oral; conditions: in vivo
[6] = test system: Salmonella typhimurium; experiment: Mutagenic activity in Salmonella typhimurium TA100 assessed as number of reversion mutation at 10 ug/plate; type: toxicity, organism-based; conditions: salmonella enterica subsp. enterica serovar typhimurium
How it was run: (§2)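 Ames reversion test in Salmonella typhimurium TA98 and TA100, with and without rat liver S9 metabolic activation. Compound was dissolved in DMSO and added at 3–5000 μg/plate. Each dose, vehicle and positive control was plated in triplicate, and revertant colonies were counted.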

[7] = molecular target: C-C chemokine receptor type 1 (Homo sapiens) (UniProt P32246); experiment: Displacement of [125I]MIP-1alpha from human CCR1 receptor at 10 uM relative to control; how it was run: as §1
[8] = Acute toxicity in KM mouse assessed as survival at 300 mg/kg, po up to 14 days (reference value: 100%); type: organism-based; design: dose 300 mg/kg, route oral; conditions: in vivo
[9] = molecular target: 5-hydroxytryptamine receptor 1B (Homo sapiens) (UniProt P28222); experiment: Displacement of [125I]CYP from human 5-HT1B receptor at 10 uM relative to control; how it was run: as §1
[10] = test system: Rattus norvegicus; experiment: Antidepressant activity in rat assessed as reduction in immobility time at 5 mg/kg, po by forced swimming test relative to control; type: functional
How it was run: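 Male rats dosed orally at 5, 10 or 20 mg/kg alongside vehicle and venlafaxine 30 mg/kg PO groups. 1 h post-dose, each rat placed in a glass cylinder (40 cm × 18 cm) holding 15 cm of 25 ± 1 °C water. Immobility time recorded over a 6 min trial; significant main effects followed by post hoc Fisher's test.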

[11] = molecular target: T1, Sodium-dependent noradrenaline transporter; conditions: 10 uM
[12] = molecular target: Cannabinoid receptor 1 (Homo sapiens) (UniProt P21554); experiment: Displacement of [3H]-CP55940 from human CB1 receptor at 10 uM relative to control; how it was run: as §1
[13] = molecular target: Muscarinic acetylcholine receptor M3 (Homo sapiens) (UniProt P20309); experiment: Displacement of [3H]4-DAMP from human muscarinic M3 receptor at 10 uM relative to control; how it was run: as §1
[14] = species: Homo sapiens; experiment: Inhibition of SKca channel (unknown origin) at 10 uM by [125I]apamin binding assay relative to control
How it was run: (§3)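 Outsourced CNS receptor panel (55 binding assays); compound tested at 10 μM in primary radioligand binding; specific binding inhibition expressed relative to control, with >50% inhibition taken as a significant effect.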

[15] = Drug uptake in Sprague-Dawley rat plasma at 0.5 mg/kg iv after 0.50 hrs; type: ADME, organism-based; design: dose 0.5 mg/kg, route intravenous
How it was run: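 Male SD rats, fasted overnight until 6 h post-dose; single 0.5 mg/kg femoral-vein injection; blood drawn into heparin at 5, 15, 30 min, 1, 2 and 4 h; plasma stored at -40 °C; drug levels by LC/MS/MS; noncompartmental parameters.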

[16] = molecular target: T2, Sodium-dependent dopamine transporter (Homo sapiens, UniProt Q01959); experiment: Inhibition of [3H]-DA uptake in human dopamine transporter expressed in HEK293 cells by scintillation counting; type: cell-based
[17] = Acute toxicity in KM mouse assessed as survival at 450 mg/kg, po up to 14 days (reference value: 100%); type: organism-based; design: dose 450 mg/kg, route oral; conditions: in vivo
[18] = test system: Salmonella typhimurium; experiment: Mutagenic activity in Salmonella typhimurium TA100 assessed as number of reversion mutation at 300 ug/plate; type: toxicity, organism-based; conditions: salmonella enterica subsp. enterica serovar typhimurium; how it was run: as §2
[19] = molecular target: Adrenergic receptor alpha-1 (Homo sapiens) (UniProt P35348+P25100+P35368); experiment: Displacement of [3H]prazosin from alpha1-adrenergic receptor (unknown origin) at 10 uM relative to control; how it was run: as §3
[20] = molecular target: Muscarinic acetylcholine receptor M2 (Homo sapiens) (UniProt P08172); experiment: Displacement of [3H]AF-DX 384 from human muscarinic M2 receptor at 10 uM relative to control; how it was run: as §1
[21] = molecular target: 5-hydroxytryptamine receptor 2B (Homo sapiens) (UniProt P41595); experiment: Displacement of [125I] (+/-)DOI from human 5-HT2B receptor at 10 uM relative to control; how it was run: as §1
[22] = molecular target: Vasoactive intestinal polypeptide receptor 1 (Homo sapiens) (UniProt P32241); experiment: Displacement of [125I]VIP from human VPAC1 receptor at 10 uM relative to control; how it was run: as §1
[23] = molecular target: T2, Sodium-dependent dopamine transporter; experiment: Displacement of [3H]BTCP from human DAT at 10 uM relative to control; how it was run: as §1
[24] = test system: Rattus norvegicus; experiment: Apparent volume of distribution during terminal phase in Sprague-Dawley rat at 0.5 mg/kg, iv; type: ADME, organism-based; design: dose 0.5 mg/kg, route intravenous; conditions: in vivo
How it was run: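 Male SD rats, fasted overnight until 6 h post-dose. PO group received single 2 mg/kg with heparinized blood sampled at 5, 15, 30 min, 1, 2, 4, 8, 24 h. IV group received single 0.5 mg/kg via femoral vein with sampling at 5, 15, 30 min, 1, 2, 4 h. Plasma stored at -40 °C, quantified by LC/MS/MS; 24 rats per group.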

[25] = molecular target: Delta-type opioid receptor (Homo sapiens) (UniProt P41143); experiment: Displacement of [3H] DADLE from human delta opioid receptor at 10 uM relative to control; how it was run: as §1
[26] = molecular target: Cholecystokinin receptor type A (Homo sapiens) (UniProt P32238); experiment: Displacement of [125I]CCK-8s from human CCKA at 10 uM relative to control; how it was run: as §1
[27] = molecular target: Neuromedin-K receptor (Homo sapiens) (UniProt P29371); experiment: Displacement of [3H]-SR142801 from human NK3 receptor at 10 uM relative to control; how it was run: as §1
[28] = molecular target: Vasopressin V1a receptor (Homo sapiens) (UniProt P37288); experiment: Displacement of [3H]AVP from human V1a receptor at 10 uM relative to control; how it was run: as §1
[29] = test system: Salmonella typhimurium; experiment: Mutagenic activity in Salmonella typhimurium TA100 assessed as number of reversion mutation at 30 ug/plate; type: toxicity, organism-based; conditions: salmonella enterica subsp. enterica serovar typhimurium; how it was run: as §2
[30] = molecular target: Adrenergic receptor alpha-2 (Homo sapiens) (UniProt P08913+P18825+P18089); experiment: Displacement of [3H]-RX-821002 from alpha-2 adrenergic receptor (unknown origin) at 10 uM relative to control; type: protein assay; how it was run: as §1

T2 sequence (Q01959 whole entry): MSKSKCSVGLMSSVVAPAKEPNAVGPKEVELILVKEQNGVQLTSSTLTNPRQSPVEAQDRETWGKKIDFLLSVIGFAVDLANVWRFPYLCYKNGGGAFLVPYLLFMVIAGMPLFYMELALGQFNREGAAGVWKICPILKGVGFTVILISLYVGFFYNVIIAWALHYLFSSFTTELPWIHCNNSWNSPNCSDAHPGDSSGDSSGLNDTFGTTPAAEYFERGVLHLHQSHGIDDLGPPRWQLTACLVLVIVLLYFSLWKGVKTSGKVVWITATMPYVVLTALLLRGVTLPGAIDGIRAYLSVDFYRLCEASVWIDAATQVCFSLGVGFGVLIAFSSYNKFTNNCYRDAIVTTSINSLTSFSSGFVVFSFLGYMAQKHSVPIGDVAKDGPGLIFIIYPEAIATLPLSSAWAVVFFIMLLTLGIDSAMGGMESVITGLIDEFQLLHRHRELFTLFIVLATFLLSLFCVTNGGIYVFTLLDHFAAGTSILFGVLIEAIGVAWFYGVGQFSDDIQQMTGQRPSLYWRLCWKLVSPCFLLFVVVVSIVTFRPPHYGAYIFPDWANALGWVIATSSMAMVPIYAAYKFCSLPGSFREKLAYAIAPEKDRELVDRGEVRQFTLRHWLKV
T1 sequence (P23975 whole entry): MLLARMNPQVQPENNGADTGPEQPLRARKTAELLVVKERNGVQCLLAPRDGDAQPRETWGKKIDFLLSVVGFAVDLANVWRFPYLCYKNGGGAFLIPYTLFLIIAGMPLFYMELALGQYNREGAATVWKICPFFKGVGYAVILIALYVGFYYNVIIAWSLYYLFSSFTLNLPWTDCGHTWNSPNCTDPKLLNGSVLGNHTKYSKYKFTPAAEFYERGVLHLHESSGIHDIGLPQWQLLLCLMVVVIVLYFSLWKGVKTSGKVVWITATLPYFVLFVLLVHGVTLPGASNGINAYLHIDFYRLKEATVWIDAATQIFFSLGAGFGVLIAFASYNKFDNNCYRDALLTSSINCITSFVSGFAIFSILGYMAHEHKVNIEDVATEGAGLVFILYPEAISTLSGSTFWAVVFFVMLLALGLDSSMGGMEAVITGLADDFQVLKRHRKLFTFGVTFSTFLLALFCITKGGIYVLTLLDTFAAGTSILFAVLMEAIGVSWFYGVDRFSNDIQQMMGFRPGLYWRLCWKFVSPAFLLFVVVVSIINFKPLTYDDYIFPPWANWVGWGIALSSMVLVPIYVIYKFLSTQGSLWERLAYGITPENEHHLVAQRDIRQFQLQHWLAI
Chain of 5-hydroxytryptamine receptor 6 (Homo sapiens) (P50406 whole entry): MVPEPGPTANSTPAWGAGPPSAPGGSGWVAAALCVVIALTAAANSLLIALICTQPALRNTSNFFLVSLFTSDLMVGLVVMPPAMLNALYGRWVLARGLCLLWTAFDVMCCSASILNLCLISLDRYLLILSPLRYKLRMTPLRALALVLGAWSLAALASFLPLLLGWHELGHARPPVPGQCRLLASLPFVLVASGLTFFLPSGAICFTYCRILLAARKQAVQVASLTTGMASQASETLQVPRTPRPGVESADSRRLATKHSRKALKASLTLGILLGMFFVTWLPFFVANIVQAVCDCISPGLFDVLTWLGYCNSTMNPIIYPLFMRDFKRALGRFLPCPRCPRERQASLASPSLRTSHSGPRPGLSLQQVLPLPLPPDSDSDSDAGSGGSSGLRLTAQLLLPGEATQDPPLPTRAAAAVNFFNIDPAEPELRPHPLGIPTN
Chain of Vasopressin V1a receptor (Homo sapiens) (P37288 whole entry, looked up): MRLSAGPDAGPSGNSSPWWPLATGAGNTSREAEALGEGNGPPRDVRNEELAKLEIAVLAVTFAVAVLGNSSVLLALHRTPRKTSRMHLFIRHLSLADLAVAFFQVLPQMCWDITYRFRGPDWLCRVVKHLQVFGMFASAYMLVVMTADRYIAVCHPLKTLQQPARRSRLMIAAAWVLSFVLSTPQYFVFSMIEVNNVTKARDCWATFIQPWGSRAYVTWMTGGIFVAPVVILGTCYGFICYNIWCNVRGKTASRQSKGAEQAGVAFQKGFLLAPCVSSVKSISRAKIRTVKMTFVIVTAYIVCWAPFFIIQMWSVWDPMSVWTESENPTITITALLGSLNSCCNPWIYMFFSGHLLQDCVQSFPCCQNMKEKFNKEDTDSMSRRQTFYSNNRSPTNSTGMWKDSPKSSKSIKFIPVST
Chain of Cholecystokinin receptor type A (Homo sapiens) (P32238 whole entry): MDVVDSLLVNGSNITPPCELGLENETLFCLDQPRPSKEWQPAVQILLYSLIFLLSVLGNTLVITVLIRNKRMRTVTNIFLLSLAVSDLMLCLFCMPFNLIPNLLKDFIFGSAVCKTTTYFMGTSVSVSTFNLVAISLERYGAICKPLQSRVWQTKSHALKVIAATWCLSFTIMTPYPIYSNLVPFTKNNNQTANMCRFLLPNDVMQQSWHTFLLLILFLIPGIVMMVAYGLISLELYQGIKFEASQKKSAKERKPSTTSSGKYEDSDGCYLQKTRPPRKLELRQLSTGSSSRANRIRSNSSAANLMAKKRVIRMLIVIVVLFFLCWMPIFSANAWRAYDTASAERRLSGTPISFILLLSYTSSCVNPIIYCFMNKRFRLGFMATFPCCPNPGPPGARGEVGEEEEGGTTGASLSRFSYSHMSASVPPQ
Chain of Vasoactive intestinal polypeptide receptor 1 (Homo sapiens) (P32241 whole entry): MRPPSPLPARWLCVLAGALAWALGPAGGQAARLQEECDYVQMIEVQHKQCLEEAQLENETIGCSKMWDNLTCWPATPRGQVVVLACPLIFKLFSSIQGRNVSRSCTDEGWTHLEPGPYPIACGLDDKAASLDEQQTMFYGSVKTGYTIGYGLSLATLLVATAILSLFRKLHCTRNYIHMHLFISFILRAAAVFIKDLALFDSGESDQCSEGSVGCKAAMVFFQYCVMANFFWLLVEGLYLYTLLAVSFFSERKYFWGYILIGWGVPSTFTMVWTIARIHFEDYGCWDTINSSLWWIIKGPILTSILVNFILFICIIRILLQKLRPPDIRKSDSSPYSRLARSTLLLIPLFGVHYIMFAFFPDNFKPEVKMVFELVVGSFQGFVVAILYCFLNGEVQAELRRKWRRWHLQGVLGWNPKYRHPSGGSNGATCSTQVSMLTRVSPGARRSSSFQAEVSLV
Chain of 5-hydroxytryptamine receptor 5A (Homo sapiens) (P47898 whole entry): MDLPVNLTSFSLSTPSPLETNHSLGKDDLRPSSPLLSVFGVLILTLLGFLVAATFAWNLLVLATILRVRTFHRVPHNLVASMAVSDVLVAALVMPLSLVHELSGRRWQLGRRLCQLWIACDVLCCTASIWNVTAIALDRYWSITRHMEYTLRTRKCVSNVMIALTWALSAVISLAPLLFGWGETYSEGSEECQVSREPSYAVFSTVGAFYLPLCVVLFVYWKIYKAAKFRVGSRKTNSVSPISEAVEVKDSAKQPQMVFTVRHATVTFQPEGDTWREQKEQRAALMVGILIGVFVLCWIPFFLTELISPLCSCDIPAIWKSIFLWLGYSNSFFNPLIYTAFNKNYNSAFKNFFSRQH
Chain of 5-hydroxytryptamine receptor 2B (Homo sapiens) (P41595 whole entry): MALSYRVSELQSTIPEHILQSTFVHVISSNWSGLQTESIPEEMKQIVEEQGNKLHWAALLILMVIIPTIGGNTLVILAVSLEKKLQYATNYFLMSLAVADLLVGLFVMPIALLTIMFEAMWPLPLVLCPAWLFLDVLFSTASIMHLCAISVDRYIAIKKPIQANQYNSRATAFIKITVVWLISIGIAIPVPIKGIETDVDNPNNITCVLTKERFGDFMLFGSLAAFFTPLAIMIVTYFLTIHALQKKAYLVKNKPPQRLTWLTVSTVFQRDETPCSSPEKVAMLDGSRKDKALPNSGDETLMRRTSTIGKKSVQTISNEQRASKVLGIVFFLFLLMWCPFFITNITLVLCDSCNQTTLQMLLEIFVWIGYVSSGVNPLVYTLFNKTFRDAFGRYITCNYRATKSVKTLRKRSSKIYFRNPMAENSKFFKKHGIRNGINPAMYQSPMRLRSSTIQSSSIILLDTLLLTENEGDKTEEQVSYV
Chain of Muscarinic acetylcholine receptor M2 (Homo sapiens) (P08172 whole entry): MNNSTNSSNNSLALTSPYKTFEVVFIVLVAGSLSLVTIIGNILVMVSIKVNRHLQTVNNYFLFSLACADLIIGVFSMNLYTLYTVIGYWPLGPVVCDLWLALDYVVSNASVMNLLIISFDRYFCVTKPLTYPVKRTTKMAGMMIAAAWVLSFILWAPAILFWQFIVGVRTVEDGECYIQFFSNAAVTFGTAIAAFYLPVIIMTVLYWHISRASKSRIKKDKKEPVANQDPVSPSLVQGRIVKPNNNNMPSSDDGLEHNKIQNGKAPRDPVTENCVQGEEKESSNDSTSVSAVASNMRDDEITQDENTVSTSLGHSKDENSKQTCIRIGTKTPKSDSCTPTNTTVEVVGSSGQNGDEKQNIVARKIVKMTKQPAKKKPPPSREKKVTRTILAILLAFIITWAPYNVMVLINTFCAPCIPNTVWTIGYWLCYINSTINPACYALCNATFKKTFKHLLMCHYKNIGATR
Chain of Delta-type opioid receptor (Homo sapiens) (P41143 whole entry): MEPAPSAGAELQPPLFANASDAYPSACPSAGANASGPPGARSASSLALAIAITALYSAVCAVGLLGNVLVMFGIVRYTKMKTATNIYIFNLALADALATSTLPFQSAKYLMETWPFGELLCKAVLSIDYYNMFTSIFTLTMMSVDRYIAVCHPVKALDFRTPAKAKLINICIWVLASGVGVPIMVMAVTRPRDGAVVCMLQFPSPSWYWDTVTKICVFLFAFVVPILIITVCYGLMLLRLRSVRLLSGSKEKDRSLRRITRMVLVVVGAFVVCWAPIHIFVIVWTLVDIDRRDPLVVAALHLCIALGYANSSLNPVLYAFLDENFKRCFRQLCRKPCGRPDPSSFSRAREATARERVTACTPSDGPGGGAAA

## CN(C)CCC(c1ccc(Cl)c(Cl)c1)N1CCOCC1 (stereo not given)
[1]
  IC50: 478 nM
[2]
  inhibition: 1.4%
[3]
  IC50: 378 nM
[4]
  inhibition: 2.4%
[5]
  survival at 336 h: 60%
[6]
  Activity: 75
[7]
  inhibition: 22.1%
[8]
  survival at 336 h: 100%
[9]
  inhibition: 0.7%
[10]
  inhibition in vivo at 5 mg/kg: 31%
[11]
  inhibition: 96.7%
[12]
  inhibition: -6.2%
[13]
  inhibition: 20.6%
[14]
  inhibition: -3.8%
[15]
  concentration at 0.5 h: 44.5 ng/mL
[16]
  IC50: 247 nM
[17]
  survival at 336 h: 100%
[18]
  Activity: 93
[19]
  inhibition: 2.6%
[20]
  inhibition: 17.7%
[21]
  inhibition: 19.2%
[22]
  inhibition: 2.2%
[23]
  inhibition: 93.6%
[24]
  Vz/F: 8.3 L/kg
[25]
  inhibition: -1.1%
[26]
  inhibition: 1%
[27]
  inhibition: -0.5%
[28]
  inhibition: 3.3%
[29]
  Activity: 75
[30]
  inhibition: 9.6%
